Data: publication PMC7108400 (Leukemia research, 2019)
“Also recorded” adds a separate entry of the source. Like-named read-outs stand apart in the source and are kept apart here.

Legend:
AML = conditions: cited from earlier work
BRCA1, CHK1, and RAD51 = conditions: AML cell lines; cited from earlier work
[1] = test system: newly diagnosed primary or secondary high-risk AML; assay: Anti-leukemic efficacy; assay type: in vivo, human; conditions: for ORR: 20-mg dose level
newly diagnosed AML = conditions: cited from earlier work
[2] = Panobinostat plasma pharmacokinetics, cycle 1 day 8, non-compartmental; assay type: in vivo, human; conditions: for CL/F / AUC / AUC(0-t) / Vd/F: geometric mean (%CV); for Cmax / AUC / AUC(0-t) / half-life / Tmax / Vd/F: human, plasma, oral; for AUC: AUC0inf; for half-life: T1/2, Median (range); for Tmax: Median (range); for Vd/F: Vz/F
Procedure, shortened: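 Adults <65 y with newly diagnosed high-risk AML received oral HDAC-inhibitor test compound thrice weekly from day 8, after idarubicin 12 mg/m²/d IV (days 1–3) and ara-C 100 mg/m²/d continuous IV (days 1–7). On cycle 1 day 8, 3 mL blood was drawn pre-dose and at 0.5–28 h. Plasma parameters were derived non-compartmentally; geometric mean (%CV) excluded zero concentrations, and Tmax is median (range).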

[3] = test system: AML cell lines and primary AML cells from patients; conditions: combination with doxorubicin; cited from earlier work
[4] = test system: first relapse or primary refractory AML; conditions: cited from earlier work
[5] = test system: AML progressed on standard therapy / advanced hematologic malignancies; conditions: single agent, cited from earlier work
[6] = Dose-limiting toxicities and MTD/RP2D determination; assay type: in vivo
de novo AML = conditions: cited from earlier work
[7] = PAN 20 mg (expansion phase), N=12
[8] = elderly patients (> 65 years), with idarubicin and ara-C
[9] = 20 mg, PAN 20 mg (expansion phase), N=10

Nc1ncn([C@@H]2O[C@H](CO)[C@@H](O)[C@H]2O)c(=O)n1 [azacitidine]
Grade ≥ 3 AEs (AML; azacitidine alone): 81%

Cc1[nH]c2ccccc2c1CCNCc1ccc(/C=C/C(=O)NO)cc1 [panobinostat]
Expression of BRCA1, CHK1, and RAD51 (BRCA1, CHK1, and RAD51): decreases the levels of key proteins BRCA1, CHK1, and RAD51; also recorded: reduce the expression of BRCA1, CHK1, and RAD51 | SAE: sepsis (1 in 25 mg and 1 in 20 mg expansion groups): 2 patients | Discontinuation, primary reason death (All patients, n=46): 5 (10.9) n (%) | Discontinuation, primary reason death (PAN 15 mg, n=11): 1 (9.1) n (%) | Discontinuation, primary reason death (PAN 20 mg (dose expansion), n=12): 3 (25) n (%) | SAE: infections (all dose groups): 5 patients | On-treatment deaths during the induction phase (all in the 20 mg expansion dose group): 6.5% | Deaths during the study period or within 28 days after the end of treatment (all patients): 6 deaths | Deaths in the induction phase (all patients): 3 deaths | Deaths overall (induction and consolidation) (all patients): 5 deaths | Abdominal pain, Any grade (human, in vivo): 3 (6.5) n (%) | Abdominal pain, Grade 3 or 4 (human, in vivo): 0 (0.0) n (%) | All-grade cardiac events (human, in vivo): 6.5% | Alopecia, Any grade (human, in vivo): 3 (6.5) n (%) | Alopecia, Grade 3 or 4 (human, in vivo): 0 (0.0) n (%) | Anemia, Any grade (human, in vivo): 17 (37.0) n (%) | Anemia, Grade 3 or 4 (human, in vivo): 15 (32.6) n (%) | Anemia, all-grade (human, in vivo): 37% | Decreased appetite, Any grade (human, in vivo): 10 (21.7) n (%) | Decreased appetite, Grade 3 or 4 (human, in vivo): 1 (2.2) n (%) | Decreased appetite, all-grade (human, in vivo): 21.7% | Diarrhea, Any grade (human, in vivo): 25 (54.3) n (%) | Diarrhea, Grade 3 or 4 (human, in vivo): 3 (6.5) n (%) | Discontinuation, primary reason adverse events (human, in vivo): 8 (17.4) n (%) | Discontinued due to AEs (human, in vivo): 15.8% | Dyspepsia, Any grade (human, in vivo): 2 (4.3) n (%) | Dyspepsia, Grade 3 or 4 (human, in vivo): 0 (0.0) n (%) | Fatigue, Any grade (human, in vivo): 8 (17.4) n (%) | Fatigue, Grade 3 or 4 (human, in vivo): 1 (2.2) n (%) | Fatigue, all-grade (human, in vivo): 17.4% | Febrile neutropenia, Any grade (human, in vivo): 17 (37.0) n (%) | Febrile neutropenia, Grade 3 or 4 (human, in vivo): 16 (34.8) n (%) | Febrile neutropenia, all-grade (human, in vivo): 37% | Grade 3 or 4 AEs suspected to be treatment-related (human, in vivo): 73.9% | Hypokalemia, Any grade (human, in vivo): 7 (15.2) n (%) | Hypokalemia, Grade 3 or 4 (human, in vivo): 3 (6.5) n (%) | Left ventricular dysfunction, Any grade (human, in vivo): 3 (6.5) n (%) | Left ventricular dysfunction, Grade 3 or 4 (human, in vivo): 2 (4.3) n (%) | Leukopenia, Any grade (human, in vivo): 2 (4.3) n (%) | Leukopenia, Grade 3 or 4 (human, in vivo): 2 (4.3) n (%) | Leukopenia, all-grade (human, in vivo): 4.3% | Nausea, Any grade (human, in vivo): 18 (39.1) n (%) | Nausea, Grade 3 or 4 (human, in vivo): 0 (0.0) n (%) | Neutropenia, Any grade (human, in vivo): 9 (19.6) n (%) | Neutropenia, Grade 3 or 4 (human, in vivo): 9 (19.6) n (%) | Neutropenia, all-grade (human, in vivo): 19.6% | Patients with AEs (human, in vivo): 84.8% | Pyrexia, Any grade (human, in vivo): 6 (13.0) n (%) | Pyrexia, Grade 3 or 4 (human, in vivo): 0 (0.0) n (%) | SAE: cardiac disorders (human, in vivo): 5 patients | SAE: grade ≥ 3 febrile neutropenia (human, in vivo): 10 patients | Stomatitis, Any grade (human, in vivo): 9 (19.6) n (%) | Stomatitis, Grade 3 or 4 (human, in vivo): 0 (0.0) n (%) | Stomatitis, all-grade (human, in vivo): 19.6% | Thrombocytopenia, Any grade (human, in vivo): 21 (45.7) n (%) | Thrombocytopenia, Grade 3 or 4 (human, in vivo): 21 (45.7) n (%) | Thrombocytopenia, all-grade (human, in vivo): 45.7% | Treatment discontinuation due to AEs (human, in vivo): 17.4% | Vomiting, Any grade (human, in vivo): 10 (21.7) n (%) | Vomiting, Grade 3 or 4 (human, in vivo): 0 (0.0) n (%) | Vomiting, all-grade (human, in vivo): 21.7% | Response rate ([1]; 15-mg dose group): 81.8% | CRi ([1]; 15-mg dose group (3 patients)): 27.3% | CR ([1]; 15-mg dose group (6 patients)): 54.5% | ORR ([1]; escalation phase (9 patients)): 60% | ORR ([1]; expansion phase (6 patients)): 50% | Complete remission (CR) ([1]; All patients, N=46): 20 (43.5) n (%) | Complete remission with incomplete blood count recovery (CRi) ([1]; All patients, N=46): 8 (17.4) n (%) | Partial remission (PR) ([1]; All patients, N=46): 2 (4.3) n (%) | Response rate (CR or CRi) ([1]; All patients, N=46): 28 (60.9) n (%) | Treatment failure ([1]; All patients, N=46): 13 (28.3) n (%) | Complete remission (CR) ([1]; PAN 15 mg, N=11): 6 (54.5) n (%) | Complete remission with incomplete blood count recovery (CRi) ([1]; PAN 15 mg, N=11): 3 (27.3) n (%) | Partial remission (PR) ([1]; PAN 15 mg, N=11): 0 (0.0) n (%) | Response rate (CR or CRi) ([1]; PAN 15 mg, N=11): 9 (81.8) n (%) | Treatment failure ([1]; PAN 15 mg, N=11): 1 (9.1) n (%) | Complete remission (CR) [1, 7]: 5 (41.7) n (%) | Complete remission with incomplete blood count recovery (CRi) [1, 7]: 1 (8.3) n (%) | Partial remission (PR) [1, 7]: 1 (8.3) n (%) | Response rate (CR or CRi) [1, 7]: 6 (50.0) n (%) | Treatment failure [1, 7]: 3 (25.0) n (%) | Complete remission (CR) ([1]; PAN 20 mg, N=15): 7 (46.7) n (%) | Complete remission with incomplete blood count recovery (CRi) ([1]; PAN 20 mg, N=15): 2 (13.3) n (%) | Partial remission (PR) ([1]; PAN 20 mg, N=15): 0 (0.0) n (%) | Response rate (CR or CRi) ([1]; PAN 20 mg, N=15): 9 (60.0) n (%) | Treatment failure ([1]; PAN 20 mg, N=15): 6 (40.0) n (%) | Complete remission (CR) ([1]; PAN 25 mg, N=8): 2 (25.0) n (%) | Complete remission with incomplete blood count recovery (CRi) ([1]; PAN 25 mg, N=8): 2 (25.0) n (%) | Partial remission (PR) ([1]; PAN 25 mg, N=8): 1 (12.5) n (%) | Response rate (CR or CRi) ([1]; PAN 25 mg, N=8): 4 (50.0) n (%) | Treatment failure ([1]; PAN 25 mg, N=8): 3 (37.5) n (%) | Re-induction rate (second induction cycle) ([1]; Ten of 46 patients): 22% | Overall response rate (ORR) (CR or CRi) ([1]; all 46 patients): 60.9% | CR with incomplete count recovery (CRi) ([1]; all 46 patients (8 patients)): 17.4% | Complete remission (CR) ([1]; all 46 patients (20 patients)): 43.5% | Event-free survival at 1-year ([1]; all patients): 78.3% | Treatment discontinuation due to disease progression ([1]; all patients (11 patients)): 23.9% | Median overall survival ([1]; current study): not reached | Median duration of response ([1]; inadequate number of events at last censoring): not estimable | CR rate (newly diagnosed AML; [8]): 64% | Median time to relapse (newly diagnosed AML; [8]): 17.0 months | MTD of panobinostat (newly diagnosed AML; with 8 mg/m^2 idarubicin (day 1–3) and 100 mg/m^2 ara-C (day 1–7), elderly): 10 mg | CL/F ([2]; PAN 15 mg, N=10): 295 (54.7) L/h | CL/F ([2]; PAN 20 mg (expansion phase), N=10): 193 (32.3) L/h | CL/F ([2]; PAN 20 mg, N=11): 269 (68.2) L/h | Tmax, Median (range) ([2]; PAN 25 mg, N=8): 2.02 [1.25–4.90] h | CL/F ([2]; PAN 25 mg, N=8): 294 (44.3) L/h | Cmax ([2]; 15 mg): 6.03 ng/mL | AUC ([2]; 15 mg, PAN 15 mg, N=10): 50.8 ng·h/mL | AUC(0-t) ([2]; 15 mg, AUC0–24, PAN 15 mg, N=10): 42.5 ng·h/mL | half-life ([2]; 15 mg, PAN 15 mg, N=10): 8.74 h | Tmax ([2]; 15 mg, PAN 15 mg, N=10): 3 h | Vd/F ([2]; 15 mg, PAN 15 mg, N=10): 3920 L | Cmax ([2]; 20 mg): 15 ng/mL | AUC [2, 9]: 103 ng·h/mL | AUC ([2]; 20 mg, PAN 20 mg, N=11): 74.3 ng·h/mL | AUC(0-t) ([2]; 20 mg, AUC0–24, PAN 20 mg (expansion phase), N=10): 92.7 ng·h/mL | AUC(0-t) ([2]; 20 mg, AUC0–24, PAN 20 mg, N=11): 62.6 ng·h/mL | half-life [2, 9]: 7.94 h | half-life ([2]; 20 mg, PAN 20 mg, N=11): 9.7 h | Tmax [2, 9]: 1.98 h | Tmax ([2]; 20 mg, PAN 20 mg, N=11): 1.05 h | Vd/F [2, 9]: 1810 L | Vd/F ([2]; 20 mg, PAN 20 mg, N=11): 3790 L | Cmax ([2]; 25 mg): 11.2 ng/mL | AUC ([2]; 25 mg, PAN 25 mg, N=8): 85 ng·h/mL | AUC(0-t) ([2]; 25 mg, AUC0–24, PAN 25 mg, N=8): 74.6 ng·h/mL | half-life ([2]; 25 mg, PAN 25 mg, N=8): 7.81 h | Vd/F ([2]; 25 mg, PAN 25 mg, N=8): 3360 L | Cell death (caspase-dependent apoptosis) [3]: induces cell death | DLTs ([4]; first 2 cohorts, 20 mg and 30 mg thrice weekly): no DLTs occurred | CR/CRi rate ([4]; plus ara-C and mitoxantrone): 46% | RP2D of panobinostat ([4]; with mitoxantrone and ara-C as salvage therapy): 50 mg | Grade ≥ 3 AEs (AML; panobinostat 30 mg combined with azacitidine): 97% | Complete remission (CR) ([5]; of 86 patients, 60-mg dose): 2 patients | MTD of panobinostat alone [5]: 60 mg | Patients who experienced DLTs during induction ([6]; human, in vivo): 7 patients | Recommended phase 2 dose (RP2D) of panobinostat ([6]; human, in vivo): 20 mg | MTD ([6]; patients 18–65 years, staggered schedule with idarubicin and ara-C): not reached

O=C(CCCCCCC(=O)Nc1ccccc1)NO [vorinostat]
Median overall survival (de novo AML; median follow-up of 82 weeks): 82 weeks | All-grade cardiac events (de novo AML; with idarubicin and ara-C): 15% | Diarrhea (de novo AML; with idarubicin and ara-C): 72% | Nausea (de novo AML; with idarubicin and ara-C): 65%
